Experiments:
[1] = biological target: T1, Adenosine receptor A1 (Homo sapiens) (UniProt P30542); experiment: Potentiation of CCPA-induced displacement of [3H]-DPCPX from human adenosine A1 receptor expressed in CHO cell membranes at 10 uM after 90 mins relative to CCPA-treated control
T1 sequence (whole entry): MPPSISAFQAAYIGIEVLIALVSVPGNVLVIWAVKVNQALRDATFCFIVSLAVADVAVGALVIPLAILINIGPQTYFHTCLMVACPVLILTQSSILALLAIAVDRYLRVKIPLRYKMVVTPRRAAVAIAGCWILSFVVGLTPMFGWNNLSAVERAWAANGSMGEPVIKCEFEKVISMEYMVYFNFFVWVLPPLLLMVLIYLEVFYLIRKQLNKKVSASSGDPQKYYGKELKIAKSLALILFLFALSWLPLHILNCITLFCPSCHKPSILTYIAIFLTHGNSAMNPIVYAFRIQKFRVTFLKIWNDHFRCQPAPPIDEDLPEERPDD
Summary of the method: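 CCPA (0.01 nM–1 µM) competition against [³H]DPCPX in hA1-CHO membranes, with or without compound at 10 µM. Nonspecific binding defined with 1 µM DPCPX. Ki calculated from IC50 by the Cheng-Prusoff equation; CCPA Ki shift given as fold change; three experiments.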

[2] = biological target: T1, Adenosine receptor A1 (Homo sapiens); experiment: Potentiation of [3H]CCPA binding to human adenosine A1 receptor expressed in CHO cell membranes at 10 uM after 90 mins relative to [3H]CCPA-treated control
[3] = biological target: T2, Adenosine receptor A3 (Homo sapiens) (UniProt P0DMS8); experiment: Displacement of [3H]-MRE-3008-F20 from human adenosine A3 receptor expressed in CHO cell membranes at 10 uM by scintillation counting analysis relative to control
T2 sequence (whole entry): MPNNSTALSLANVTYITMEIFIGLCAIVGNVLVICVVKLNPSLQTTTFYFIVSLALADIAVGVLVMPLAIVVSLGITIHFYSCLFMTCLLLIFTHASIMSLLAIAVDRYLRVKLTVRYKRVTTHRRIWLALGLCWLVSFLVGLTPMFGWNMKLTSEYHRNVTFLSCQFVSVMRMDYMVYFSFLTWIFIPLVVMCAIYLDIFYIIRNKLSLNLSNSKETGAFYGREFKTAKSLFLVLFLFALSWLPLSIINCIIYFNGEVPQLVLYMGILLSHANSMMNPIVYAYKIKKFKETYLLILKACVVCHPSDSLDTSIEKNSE
Summary of the method: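 A3-expressing CHO membranes in 50 mM Tris-HCl, 10 mM MgCl₂, 1 mM EDTA pH 7.4 with 2 nM [³H]MRE-3008-F20. Incubated 120 min at 4 °C. Compound 10 µM in 1% DMSO final. Filtration and scintillation counting; percent inhibition of specific binding.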

[4] = biological target: Adenosine receptor A2a (Homo sapiens) (UniProt P29274); experiment: Displacement of [3H]-ZM241385 from human adenosine A2A receptor expressed in CHO cell membranes at 10 uM by scintillation counting analysis relative to control
Chain of Adenosine receptor A2a (Homo sapiens) (P29274 whole entry): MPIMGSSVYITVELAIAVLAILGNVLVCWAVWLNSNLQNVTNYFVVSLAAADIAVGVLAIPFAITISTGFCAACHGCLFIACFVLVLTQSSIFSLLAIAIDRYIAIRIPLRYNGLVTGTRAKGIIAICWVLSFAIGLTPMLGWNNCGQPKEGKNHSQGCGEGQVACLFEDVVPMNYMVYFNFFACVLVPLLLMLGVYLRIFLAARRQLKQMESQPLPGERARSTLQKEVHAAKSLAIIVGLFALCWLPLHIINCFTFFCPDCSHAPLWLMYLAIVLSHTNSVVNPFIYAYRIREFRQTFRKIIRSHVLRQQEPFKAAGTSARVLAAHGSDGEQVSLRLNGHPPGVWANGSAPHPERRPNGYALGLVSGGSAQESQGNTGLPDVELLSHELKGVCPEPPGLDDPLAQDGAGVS
Summary of the method: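 A2A-expressing CHO membranes, pretreated with adenosine deaminase, in 50 mM Tris-HCl, 10 mM MgCl₂ pH 7.4 with 1 nM [³H]ZM 241385. Incubated 60 min at 4 °C. Compound 10 µM in 1% DMSO final. Filtration and scintillation counting; percent inhibition of specific binding.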

[5] = biological target: T1, Adenosine receptor A1 (Homo sapiens); experiment: Displacement of [3H]-DPCPX from human adenosine A1 receptor expressed in CHO cell membranes at 10 uM by scintillation counting analysis relative to control
Summary of the method: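 hA1-CHO membranes, pretreated with adenosine deaminase, in 50 mM Tris-HCl pH 7.4 with 1 nM [³H]DPCPX. Incubated 120 min at 25 °C. Compound 10 µM added from 100-fold DMSO stock, 1% DMSO final. Bound ligand collected on glass-fibre filters and counted by scintillation; percent inhibition of specific binding.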

[6] = biological target: T1, Adenosine receptor A1 (Homo sapiens); experiment: Allosteric enhancement of human adenosine A1 receptor expressed in CHO cells assessed as inhibition of forskolin-stimulated cAMP production at 100 nM preincubated for 10 mins followed by forskolin challenge measured after 5 mins by scintillation counting analysis in presence of CCPA relative to control; assay type: functional, cell-based
Summary of the method: (§1)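 hA1-CHO cells (10⁶ cells/mL) in phosphate buffer with adenosine deaminase 1.0 IU/mL and Ro 20-1724 0.5 mM, preincubated 10 min at 37 °C. Compound added for 10 min, alone or at 100 nM with CCPA 1 pM. Forskolin 1 µM added for 5 min, stopped with cold 6% TCA. cAMP measured by [³H]-cAMP competition protein-binding assay; percent inhibition versus control; three experiments.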

[7] = biological target: T1, Adenosine receptor A1 (Homo sapiens); experiment: Allosteric enhancement of human adenosine A1 receptor expressed in CHO cells assessed as inhibition of forskolin-stimulated cAMP production at 10 uM preincubated for 10 mins followed by forskolin challenge measured after 5 mins by scintillation counting analysis relative to control; assay type: functional, cell-based; summary of the method: as §1

fold change (FC) [1]	fold change (FC) [2]	inhibition [3]	inhibition [4]	inhibition [5]	inhibition [6]	inhibition [7]	Structure (SMILES)
5.4	7.4	5%	3%	1%	60%	64%	COc1ccc(-c2sc(N)c(C(=O)c3ccc(C)cc3)c2CC(C)(C)C)cc1
3.9	5.4	1%	1%	1%	41%	38%	CC(C)(C)Cc1c(-c2ccccc2)sc(N)c1C(=O)c1ccccc1Cl
1.6	1.5	1%	1%	1%	18%	16%	Cc1csc(N)c1C(=O)c1ccc(Cl)cc1
1.1	1.4	1%	1%	1%	19%	12%	Cc1noc(C)c1-c1sc(N)c(C(=O)c2ccc(Cl)cc2)c1CC(C)(C)C
2.7	4.1	1%	1%	1%	49%	47%	Cc1ccccc1-c1sc(N)c(C(=O)c2ccc(Cl)cc2)c1CC(C)(C)C
4.8	6.9	1%	1%	1%	53%	51%	CC(C)(C)Cc1c(-c2ccccc2)sc(N)c1C(=O)c1ccc(Cl)cc1
4.1	4.7	1%	1%	1%	51%	47%	Cc1cccc(-c2sc(N)c(C(=O)c3ccc(Cl)cc3)c2CC(C)(C)C)c1
3.7	6	2%	1%	1%	56%	53%	COc1ccc(-c2sc(N)c(C(=O)c3cccc(Cl)c3)c2CC(C)(C)C)cc1
1.6	3.9	5%	6%	1%	37%	35%	CC(C)(C)Cc1csc(N)c1C(=O)c1ccc(Cl)cc1
2.4	3.6	1%	1%	1%	48%	45%	CC(C)(C)Cc1c(Br)sc(N)c1C(=O)c1cccc(Cl)c1
6	6.4	1%	1%	1%	58%	57%	Cc1ccc(-c2sc(N)c(C(=O)c3ccc(Cl)cc3)c2CC(C)(C)C)cc1
5.8	6.3	1%	2%	1%	57%	55%	COc1cccc(-c2sc(N)c(C(=O)c3ccc(Cl)cc3)c2CC(C)(C)C)c1
3.1	6.3	5%	4%	2%	57%	59%	CC(C)(C)Cc1c(-c2ccccc2)sc(N)c1C(=O)c1cccc(Cl)c1
4.3	6.4	1%	1%	1%	63%	61%	Cc1ccc(C(=O)c2c(N)sc(Br)c2CC(C)(C)C)cc1
2.8	4	6%	1%	1%	46%	42%	CC(C)(C)Cc1c(-c2ccncc2)sc(N)c1C(=O)c1ccc(Cl)cc1
3.1	5.6	1%	1%	1%	56%	55%	CC(C)(C)Cc1c(-c2ccoc2)sc(N)c1C(=O)c1ccc(Cl)cc1
1.7	2.1	1%	6%	1%	26%	24%	Nc1sc(-c2ccccc2)c(-c2ccccc2)c1C(=O)c1ccc(Cl)cc1
4.9	6.1	1%	3%	1%	63%	60%	CC(C)(C)Cc1c(-c2cccc(F)c2F)sc(N)c1C(=O)c1ccc(Cl)cc1
4.1	5.6	1%	1%	1%	58%	56%	CC(C)c1ccc(-c2sc(N)c(C(=O)c3ccc(Cl)cc3)c2CC(C)(C)C)cc1
1.5	1.3		1%	1%			Cc1sc(N)c(C(=O)c2cccc(C(F)(F)F)c2)c1C
3.3	5.5	1%	1%	1%	55%	53%	COCCOc1ccc(-c2sc(N)c(C(=O)c3ccc(Cl)cc3)c2CC(C)(C)C)cc1
2.2	3.7	1%	1%	1%	41%	37%	CC(C)(C)Cc1c(-c2cccnc2)sc(N)c1C(=O)c1ccc(Cl)cc1
1.6	1.4	1%	1%	1%	21%	16%	Cc1sc(N)c(C(=O)c2ccc(Cl)cc2)c1-c1ccccc1
3.9	6.2	1%	2%	1%	62%	58%	CC(C)(C)Cc1c(-c2cccs2)sc(N)c1C(=O)c1ccc(Cl)cc1
3	4.4	4%	1%	1%	50%	49%	CC(C)(C)Cc1c(Br)sc(N)c1C(=O)c1cccc(C(F)(F)F)c1
4	5.8	1%	1%	1%	58%	57%	CC(C)(C)Cc1c(-c2ccc(Cl)cc2)sc(N)c1C(=O)c1ccc(Cl)cc1
1.5	4.3	8%	1%	2%	42%	45%	CC(C)(C)Cc1csc(N)c1C(=O)c1cccc(Cl)c1

From ChEMBL document CHEMBL3098020, “Synthesis and biological evaluation of novel 2-amino-3-aroyl-4-neopentyl-5-substituted thiophene derivatives as allosteric enhancers of the A₁ adenosine receptor” (Bioorg Med Chem, 2014)
